The EternaBench riboswitch data

System: MS2 coat protein
Assay: apparent Kd, MS2 coat protein; higher = weaker binding; RNA-MaP array; FMN 200 µM where present
How it was run: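 SNAP-549-labelled MS2 coat protein, doubled from 0.7 or 1.5 nM to 3 µM, was titrated over designs transcribed by stalled E. coli RNA polymerase on Illumina sequencing-chip clusters. Titrations were run without and then with constant ligand in 100 mM Tris-HCl pH 7.5, 80 mM KCl, 4 mM MgCl2, BSA, DTT, yeast tRNA and Tween-20. The apparent Kd is the median of filtered per-cluster fits to green signal normalised to red-channel RNA signal and control-cluster median Fmax.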

[1] = designed as: OFF switch for flavin mononucleotide, no ligand
[2] = ligand present: flavin mononucleotide, designed as: OFF switch for flavin mononucleotide
[3] = designed as: ON switch for flavin mononucleotide, no ligand
[4] = ligand present: flavin mononucleotide, designed as: ON switch for flavin mononucleotide

| Sequence | apparent Kd [1] [nM] | apparent Kd [2] [nM] | apparent Kd [3] [nM] | apparent Kd [4] [nM] |
| --- | --- | --- | --- | --- |
| GUUGCGUUUGUGAGGAUAUGCUGGUCCUUGGUUCGGCAGAAGGCACAUGAGGAUCACCCAUGUGGUGUUGUUCC | 126 | 94.7 |  |  |
| GUUGCUAUCGGAGGAUAUUCAUACCGGAAACGGACAUGAGGAUCACCCAUGUGGCGAAAGCCAUGGGAGAAGGCCGAUAGCAAC |  |  | 1350 | 138 |
| GUUUUGAUAGGAUAUACAUGAGGAUCACCCAUGUCCCACCCGUUACCUAUGACCAUAUGUAGAAGGAUCGUUUG | 98.1 | 83.9 |  |  |
| GUUUUGGUAGGAUAUACAUGAGGAUCACCCAUGUCCCACCCGUUACCUAUGACCAUAUGUAGAAGGACCAUUUG | 22.2 | 28.2 |  |  |
| GUUUUUUUUCAUGUACAUGAGGAACAUGAGGAUCACCCAUGUAGAAGGAAUUUUUUUAAGUUUAGUUAGGAUAUACAUAUAUUG | 54.2 | 33.9 |  |  |
| UAAAAGUCAGGAUAUGCGAAGGCGUCUGAUAGACGAGGCUAGCAGAAGGGACAUGAGGAUCACCCAUGUGAAAU | 51.8 | 138 |  |  |
| UAAAGCGUAGAUAAUUAUGUUACAUGAGGAUCACCCAUGUCAUAGGAUAUGCAGUGGAAUACACUGCAGAAGGAUGAAUCGCAG | 24.9 | 33.3 |  |  |
| UAAAUAUUAAAAGGAUAUUCAUACCGGAAACGGACAUGAGGAUCACCCAUGUGGCGAAAGCCUUGGGAGAAGGUAUUAUAAAAU |  |  | 333 | 248 |
| UAAAUGUGAGGAUAUCAGGUGUGCUAGCAUACUGGUACAUCUGAGAAGGCACAUGAGGAUCACCCAUGUUCCUU | 16.8 | 52.4 |  |  |
| UAAAUGUGAGGAUAUCAGGUGUGCUAGCGUACUGGUACAUCUGAGAAGGCACAUGAGGAUCACCCAUGUUCCUU | 16.8 | 61.3 |  |  |
| UAAAUGUGAGGAUAUUCGUAGUACUCGGAGACGAGUAUUACGGAGAAGGCACAUGAGGAUCACCCAUGUUCCUU | 21.3 | 188 |  |  |
| UAAAUUAACAAGAAGGCUAACAUGAGGAUCACCCAUGUUGUACAUGGAUAUAGAGGAUAUUGCUAAUUAUUAUUUAUCAUAAUU | 23.6 | 18.3 |  |  |
| UAAAUUAACAAGAAGGCUAACAUGAGGAUCACCCAUGUUGUACAUGGAUAUAGAGGAUAUUGCUAUUAAUUAUUUAUCAUAAUU | 21.2 | 18.9 |  |  |
| UAACAAAUUGUCAGGAUAUCAUUCCCGGCCCAGAGUGAGAAGGGACAUGAGGAUCACCCAUGUAUGAUUCUCAC | 16.1 | 15.3 |  |  |
| UAACCAGUCCAGAAGGUGACGUCUGAAACUAGUCAAGGAUAUGGGUUGGUCCACGGUCGGCUACAUGAGGAUCACCCAUGUACC |  |  | 32.8 | 8.33 |
| UAAUAAUUAUGAGGAUAUAUACAACAUGAGGAUCACCCAUGUACCCAUGUAGUAGAAGGCAUAUUUUUAUUUAAUAAUAUAACU |  |  | 60.4 | 27.6 |
| UAAUAAUUAUGAGGAUAUAUACAACAUGAGGAUCACCCAUGUACCCAUGUAGUAGAAGGCAUAUUUUUAUUUAAUAAUAUAAUU |  |  | 79.4 | 33.9 |
| UAAUAUAUACAAGGAUAUCAAUUAUAUACACAUCCUACAUGAGGAUCACCCAUGUUUUAUUUUUUUGAGAAGGUGUAUUGUCGG |  |  | 20.4 | 29.1 |
| UAAUCUCAGAUAGGAUAUAUAGGAUGAUUUAAGACUGAACAUGAGGAUCACCCAUGUGAUUAUCUGUAGAAGGAUCAAUUAGCC |  |  | 476 | 365 |
| UACAGACAUGAGGAUCACCCAUGUAAGGAUAUCGGUACUGAUGGUAUAAUCUACUCAGCGAGAAGGUACAGUGU | 33.6 | 33.2 |  |  |
| UACAGCGUAGAUAAUUAUGUUACAUGAGGAUCACCCAUGUCAUAGGAUAUGCAGUGGAAUACACUGCAGAAGGAUGCAUCGCUG | 14.7 | 18.5 |  |  |
| UACAUCAAUGAAGGAUAUCUAUAUCCAACAUGAGGAUCACCCAUGUUGAGGAUCACCCAUGUAAAGGAGAAGGUUAACAUAACU |  |  | 39.4 | 34 |
| UACAUCAAUGAAGGAUAUCUAUAUCCAACAUGAGGAUCACCCAUGUUGAGGAUCACCCAUGUAAAGGAGAAGGUUAAUAUAACU |  |  | 37.7 | 29.7 |
| UACAUCUCGUAAGGAUAUACACGAGAUUCAAGUGUAGAAGGUACUAACAUGAGGAUCACCCAUGUAUACAUGGAUAAUAGAUAU |  |  | 91.6 | 59.7 |
| UACAUGAGGAUCACCCAUGUUAACAUGGAGUUGUUAUAUCUGAGAAGGGUAAUAUUACAUUAAGUACAGGAUAUCAAUGAUGUU | 45.2 | 18.4 |  |  |
| UACAUGAGGAUCACCCAUGUUUUGUCGUGUAUGGUAUUUAUCUAGGAUAUCAAUAUAUUUAUUUAUGAGAAGGAGAAUAUUAAU | 38 | 33.6 |  |  |
| UACAUGAGGAUCACCCAUGUUUUGUCGUGUAUGGUAUUUAUCUAGGAUAUCAAUUUACUUAUUUAUGAGAAGGAGAAUAUUAAU | 32.4 | 31.3 |  |  |
| UACAUGAGGAUCACCCAUGUUUUGUCGUGUAUGGUAUUUAUCUAGGAUAUCAAUUUAGUUAAUUAUGAGAAGGAGAAUAUUAAU | 39.1 | 39 |  |  |

| Sequence | apparent Kd [1] [nM] | apparent Kd [2] [nM] | apparent Kd [3] [nM] | apparent Kd [4] [nM] |
| --- | --- | --- | --- | --- |
| UACAUUUAACAGAAGGCGUUUAUAUAUAACUUACGAGGAUAUGUAUAACAUGAGGAUCACCCAUGUAACAUGGAGAGAAUAUCU |  |  | 43.1 | 26.6 |
| UACCGCGACAACACGGUAUCACAUGAGGAUCACCCAUGUUCACAGGAUAUGCGAUAGCCAACGAAGCAGAAGGGUGAUUACUUA |  |  | 37.3 | 263 |
| UACGUACAGAAGAACGCCGGGUCCAGAAGGGACAUGAGGAUCACCCAUGUACCGUUGAUUGCUUGUCAGGAUAUGGACCCGGCC | 6.32 | 21.8 |  |  |
| UACUUCCGAGGAUAUACAUGAGGAUCACCCAUGUGCUUCAGCAUCGAAAGAUGCAUGGGUAGAAGGCGGUAGUU | 44.6 | 50.4 |  |  |
| UAGAAGUCAGGAUAUGCUGCUCGUCACUUGCGUGAUGAGUAGCAGAAGGGACAUGAGGAUCACCCAUGUAAAGC | 48.8 | 54.3 |  |  |
| UAGAUGGGAGGAUAUACGUAUAUGCAGGUUCGUGUGGUGCUACAUGAGGAUCACCCAUGUAGAAGGCCCGUCUU |  | 38.6 |  |  |
| UAGCAGUAGGGAGGAUAUGCGAAAGGAAGGCCCGCAGAAGGCCUUACAUGAGGAUCACCCAUGUAGGAUGCCUGGGUGGUGCCC | 13.8 | 20.3 |  |  |
| UAGCUUGAUUCUCGUGUAUACAUGAGGAUCACCCAUGUGACGCAGGAUAUAGGCGUGUUAGUAGCCUAGAAGGGCGAGCAGCGU | 153 | 235 |  |  |
| UAGGACUACGUAGGAUAUGUAGUUGAUUUCUACAUGAGGAUCACCCAUGUUUGCAUUUUAUUAGGACAGAAGGACGUGGUAAAU |  |  | 16.1 | 7.36 |
| UAGGACUACGUAGGAUAUUAAAUCAUGUACUACAUGAGGAUCACCCAUGUUAAUUUAUCAUCAGCUGAGAAGGACGUGGUAAAU |  |  | 104 | 61.7 |
| UAGGUCAUCUGAGGAUAUCGAACUCAAAGGCUACGAGAAGGCAGACUGACAUGAGGAUCACCCAUGUACCGGGAAGAUGCCUCC | 14.6 | 130 |  |  |
| UAGUGCGUUAGAGGAUAUUCAAGGUGAAAAAAAAAUACAUGAGGAUCACCCAUGUAAAAACAUGAGGAGAAGGCUGAUGUGCUA |  |  | 38.6 | 27.6 |
| UAGUGCGUUAGAGGAUAUUCUAAAAUAAAAUAAAAGACAUGAGGAUCACCCAUGUAUGUACAUGGGAAGAAGGCUGAUGUGCUA |  |  | 438 | 51.4 |
| UAGUGGCAAGGAUAUACAGAGGAGAGGAUUGCAAGAGGUGGACAUGAGGAUCACCCAUGUAGAAGGUGCAGAGA | 239 | 281 |  |  |
| UAUAACUAACAGAAGGGUAUUUGGGAUCAUUAUUAGGAGGAAAUACUAUACAGGAUAUGUAAUACAUGAGGAUCACCCAUGUUC |  |  | 20 | 15.7 |
| UAUAAUAUUAUAGGAUAUGGAUACGAUACGUAUCCAGAAGGGUGAUUAUAAUAUAAUCUAUACAUGAGGAUCACCCAUGUUUAU |  |  | 228 | 98 |
| UAUAAUCGAGGAUAUACAUGAGGAUCACCCAUGUGUUGCCGCGUGACAUGAUCGUCAGGUAGAAGGCGAUUAUA | 189 | 39.7 |  |  |
| UAUAAUUAGUAGAAGGACGGUGAGUAAGAGGUCGUAGGAUAUACAACUGACAUGAGGAUCACCCAUGUGUGUAUGUUGGGAAGG | 11.1 | 9.9 |  |  |
| UAUAUACAUGAGGAUCACCCAUGUAAGGAUAUGCAUUAUUAUUAUUAUUAUUAUUAUUGCAGAAGGUACAAUAU | 40.7 | 39.3 |  |  |
| UAUAUAUAGUAAGGAUAUGUAAUUAUUUUAUGAACAGAAGGUACUGACAUGAGGAUCACCCAUGUUUUAGUGUGGGCAUGUAGA | 82.9 | 119 |  |  |
| UAUAUAUAGUAAGGAUAUGUAUAUACUUUAUAAACAGAAGGUACUGACAUGAGGAUCACCCAUGUUUUAGUGUGGGCAUGUAGA | 75.9 | 102 |  |  |
| UAUAUAUAGUAAGGAUAUGUAUAUAUUUAAUAAACAGAAGGUACUGACAUGAGGAUCACCCAUGUUUUAGUGUGGGCAUGUAGA | 74.1 | 110 |  |  |
| UAUAUAUAGUAAGGAUAUGUAUUAAUUUUAGAAACAGAAGGUACUGACAUGAGGAUCACCCAUGUUUUAGUGUGGGCAUGUAGA | 98.3 | 147 |  |  |
| UAUAUGUCAGGAUAUCGAUUGGAAUGGAAUUCGGUUCUGGUUGAGAAGGGACAUGAGGAUCACCCAUGUUUUUC | 27.6 | 84.4 |  |  |
| UAUAUGUCAGGAUAUCGAUUGGUACGGGAUUCGGUACUGGUUGAGAAGGGACAUGAGGAUCACCCAUGUUUUUC | 37.8 | 162 |  |  |
| UAUAUUAUUAUAGGAUAUGGAUAUGAUGCAUAUCCAGAAGGGUGAUUAUAAUAUAAUCUAUACAUGAGGAUCACCCAUGUUUAU |  |  | 216 | 78.5 |
| UAUGAACAUGAGGAUCACCCAUGUGGAAAGGACACAGGAUAUCAUCUCGCACGUGCGAUAUGAGAAGGGUGAUGGU |  |  | 117 | 180 |
